Calls of active or inactive are those of the source.
Legend:
[1] = biological target: RNA 5'-monophosphate methyltransferase (Homo sapiens) (UniProt Q7Z5W3); assay: Inhibition of human BCDIN3D using biotin-tagged microRNA-145 and 3H-SAM as substrate at 10 uM incubated for 1 hrs by TopCount scintillation proximity assay relative to control
How it was run: (§1)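 Human methyltransferase panel, radiometric assays. Each compound tested at a single 10 μM concentration in triplicate. Enzymes inhibited by more than 50% were taken on to concentration–response.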

[2] = biological target: Histone-lysine N-methyltransferase EHMT1 (Homo sapiens) (UniProt Q9H9B1); assay: Inhibition of human GLP using biotin-tagged Histone H3 and 3H-SAM as substrate at 10 uM incubated for 1 hrs by TopCount scintillation proximity assay relative to control; how it was run: as §1
Histone-lysine N-methyltransferase EHMT1 (Homo sapiens), sequence (Q9H9B1 whole entry): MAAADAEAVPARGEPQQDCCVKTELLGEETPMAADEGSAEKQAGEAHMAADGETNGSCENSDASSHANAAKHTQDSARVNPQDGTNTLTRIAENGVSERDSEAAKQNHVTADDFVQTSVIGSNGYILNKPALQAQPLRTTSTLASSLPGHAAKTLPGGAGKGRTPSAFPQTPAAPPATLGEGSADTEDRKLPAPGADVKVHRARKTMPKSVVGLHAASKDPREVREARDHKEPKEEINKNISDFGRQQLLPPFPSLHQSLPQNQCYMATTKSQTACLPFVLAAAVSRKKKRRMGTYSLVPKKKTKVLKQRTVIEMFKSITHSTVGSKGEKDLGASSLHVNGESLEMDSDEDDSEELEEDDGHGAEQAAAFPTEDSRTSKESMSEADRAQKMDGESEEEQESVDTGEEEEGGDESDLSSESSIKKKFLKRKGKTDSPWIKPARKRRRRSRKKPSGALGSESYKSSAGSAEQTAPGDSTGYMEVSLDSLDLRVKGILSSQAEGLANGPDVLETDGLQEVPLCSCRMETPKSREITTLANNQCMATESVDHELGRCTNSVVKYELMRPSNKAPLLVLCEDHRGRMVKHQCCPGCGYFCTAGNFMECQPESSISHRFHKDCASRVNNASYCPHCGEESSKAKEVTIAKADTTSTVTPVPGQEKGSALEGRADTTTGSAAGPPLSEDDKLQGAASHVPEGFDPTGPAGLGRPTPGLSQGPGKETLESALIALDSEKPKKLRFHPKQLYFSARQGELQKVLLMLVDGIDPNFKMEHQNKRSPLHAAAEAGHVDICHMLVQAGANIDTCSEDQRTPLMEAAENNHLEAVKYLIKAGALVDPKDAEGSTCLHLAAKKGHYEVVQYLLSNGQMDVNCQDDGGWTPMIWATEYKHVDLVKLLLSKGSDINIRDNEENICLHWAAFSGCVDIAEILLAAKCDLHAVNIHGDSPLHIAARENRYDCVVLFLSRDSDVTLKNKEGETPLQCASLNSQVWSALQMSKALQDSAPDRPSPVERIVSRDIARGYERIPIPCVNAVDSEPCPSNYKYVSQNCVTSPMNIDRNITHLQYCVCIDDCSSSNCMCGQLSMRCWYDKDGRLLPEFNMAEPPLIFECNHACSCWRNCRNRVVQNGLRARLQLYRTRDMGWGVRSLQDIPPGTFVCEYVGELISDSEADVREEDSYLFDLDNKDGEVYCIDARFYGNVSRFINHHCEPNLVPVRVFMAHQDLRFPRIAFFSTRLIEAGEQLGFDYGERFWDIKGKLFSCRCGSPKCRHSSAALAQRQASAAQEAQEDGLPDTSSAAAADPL

[3] = biological target: Protein arginine N-methyltransferase 1 (Homo sapiens, UniProt Q99873); assay: Inhibition of human PRMT1 using biotin-tagged Histone H4 and 3H-SAM as substrate at 10 uM incubated for 1 hrs by TopCount scintillation proximity assay relative to control; how it was run: as §1
[4] = biological target: Histone-lysine N-methyltransferase KMT5B (Homo sapiens) (UniProt Q4FZB7); assay: Inhibition of human SUV420H1 using Biotin-tagged H4K20me1 and 3H-SAM as substrate at 10 uM incubated for 1 hrs by TopCount scintillation proximity assay relative to control
How it was run: (§2)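 Selectivity panel against human SAM-dependent methyltransferases, radiometric format. Single test concentration of 10 μM, triplicate, read as percent inhibition.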

[5] = biological target: Histone-lysine N-methyltransferase SETDB1 (Homo sapiens) (UniProt Q15047); assay: Inhibition of human SETDB1 using biotin-tagged Histone H3 and 3H-SAM as substrate at 10 uM incubated for 1 hrs by TopCount scintillation proximity assay relative to control; how it was run: as §2
[6] = biological target: Histone-lysine N-methyltransferase SMYD3 (Homo sapiens) (UniProt Q9H7B4); assay: Inhibition of human SMYD3 using biotin-tagged MAP3K2 and 3H-SAM as substrate at 10 uM incubated for 1 hrs by TopCount scintillation proximity assay relative to control; how it was run: as §2
Histone-lysine N-methyltransferase SMYD3 (Homo sapiens), sequence (Q9H7B4 whole entry): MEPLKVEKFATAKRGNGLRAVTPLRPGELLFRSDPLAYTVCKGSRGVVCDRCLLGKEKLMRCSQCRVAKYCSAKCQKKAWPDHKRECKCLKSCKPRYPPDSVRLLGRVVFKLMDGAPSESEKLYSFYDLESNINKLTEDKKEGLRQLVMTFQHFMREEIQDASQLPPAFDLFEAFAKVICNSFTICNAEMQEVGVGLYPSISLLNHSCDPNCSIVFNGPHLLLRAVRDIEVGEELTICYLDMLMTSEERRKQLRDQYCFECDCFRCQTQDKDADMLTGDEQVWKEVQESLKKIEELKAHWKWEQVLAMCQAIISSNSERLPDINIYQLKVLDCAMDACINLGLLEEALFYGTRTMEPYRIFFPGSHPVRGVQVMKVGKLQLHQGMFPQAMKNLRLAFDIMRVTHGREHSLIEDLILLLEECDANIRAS

Homo sapiens = organism: Homo sapiens; assay: Inhibition of human EZH2 using biotin-tagged Histone H3 and 3H-SAM as substrate at 10 uM incubated for 1 hrs by TopCount scintillation proximity assay relative to control; how it was run: as §1
Bacteria = assay: Inhibition of beta-lactamase AmpC (unknown origin) pre-incubated with compound for 5 mins followed by substrate addition and measured after 1.5 mins by absorbance based plate reader analysis; conditions: time 6.5 min
How it was run: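 AmpC at 2 nM preincubated 5 min with compound at room temperature in 50 mM KPi, pH 7.0, with 1% v/v DMSO. Started with 50 μM CENTA (read at 405 nm) or 50 μM nitrocefin (read at 490 nm), monitored 1 min 30 s. Initial rate taken as % of DMSO control. Top concentration in triplicate; eight-point half-log curves in triplicate where inhibition exceeded 40%.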

[7] = biological target: Histone-lysine N-methyltransferase SETD7 (Homo sapiens) (UniProt Q8WTS6); assay: Inhibition of human SETD7 using biotin-tagged Histone H3 and 3H-SAM as substrate at 10 uM incubated for 1 hrs by TopCount scintillation proximity assay relative to control; how it was run: as §2
[8] = biological target: N-lysine methyltransferase KMT5A (Homo sapiens) (UniProt Q9NQR1); assay: Inhibition of human SETD8 using biotin-tagged Histone H4 and 3H-SAM as substrate at 10 uM incubated for 1 hrs by TopCount scintillation proximity assay relative to control; how it was run: as §2
N-lysine methyltransferase KMT5A (Homo sapiens), sequence (Q9NQR1 whole entry): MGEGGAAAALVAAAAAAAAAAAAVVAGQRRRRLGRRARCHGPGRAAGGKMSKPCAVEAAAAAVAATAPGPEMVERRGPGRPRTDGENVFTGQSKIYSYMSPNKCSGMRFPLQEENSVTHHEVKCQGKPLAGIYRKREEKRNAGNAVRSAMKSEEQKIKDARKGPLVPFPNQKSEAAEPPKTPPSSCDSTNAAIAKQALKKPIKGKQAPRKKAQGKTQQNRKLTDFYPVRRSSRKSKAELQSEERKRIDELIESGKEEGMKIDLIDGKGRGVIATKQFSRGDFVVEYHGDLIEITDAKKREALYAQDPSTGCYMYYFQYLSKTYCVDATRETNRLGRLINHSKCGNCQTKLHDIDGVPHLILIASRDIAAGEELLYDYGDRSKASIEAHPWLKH

[9] = biological target: Histone-lysine N-methyltransferase SUV39H1 (Homo sapiens) (UniProt O43463); assay: Inhibition of human SUV39H1 using Biotin-tagged histone H3 and 3H-SAM as substrate at 10 uM incubated for 1 hrs by TopCount scintillation proximity assay relative to control; how it was run: as §2
[10] = biological target: Histone-lysine N-methyltransferase, H3 lysine-79 specific (Homo sapiens, UniProt Q8TEK3); assay: Inhibition of human DOT1L using chicken nucleosome and 3H-SAM as substrate at 10 uM incubated for 1 hrs by TopCount scintillation proximity assay relative to control; how it was run: as §1
[11] = biological target: Histone-lysine N-methyltransferase EHMT2 (Homo sapiens) (UniProt Q96KQ7); assay: Inhibition of human G9a using biotin-tagged Histone H3 and 3H-SAM as substrate at 10 uM incubated for 1 hrs by TopCount scintillation proximity assay relative to control; how it was run: as §1
[12] = biological target: Replicase polyprotein 1ab (Severe acute respiratory syndrome coronavirus 2) (UniProt P0DTD1); assay: Non-covalent inhibition of N-terminal 6His/SUMO-tagged SARS-CoV-2 NSP14 expressed in Escherichia coli Rosetta 2 (DE3) PlysS cells using 5'GpppACCCCCCCCC-Biotin 3' and 3H-SAM as substrates incubated for 30 mins by TopCount scintillation proximity assay
How it was run: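 Radiometric N7-MTase assay tracking [3H]-methyl transfer from SAM onto the cap of […] RNA, run with 0.01% v/v Triton X-100. Concentration–response in triplicate to give IC50.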

[13] = biological target: Histone-lysine N-methyltransferase, H3 lysine-36 specific (Homo sapiens) (UniProt Q96L73); assay: Inhibition of human NSD1 using chicken nucleosome and 3H-SAM as substrate at 10 uM incubated for 1 hrs by TopCount scintillation proximity assay relative to control; how it was run: as §1
Histone-lysine N-methyltransferase, H3 lysine-36 specific (Homo sapiens), sequence (Q96L73 whole entry): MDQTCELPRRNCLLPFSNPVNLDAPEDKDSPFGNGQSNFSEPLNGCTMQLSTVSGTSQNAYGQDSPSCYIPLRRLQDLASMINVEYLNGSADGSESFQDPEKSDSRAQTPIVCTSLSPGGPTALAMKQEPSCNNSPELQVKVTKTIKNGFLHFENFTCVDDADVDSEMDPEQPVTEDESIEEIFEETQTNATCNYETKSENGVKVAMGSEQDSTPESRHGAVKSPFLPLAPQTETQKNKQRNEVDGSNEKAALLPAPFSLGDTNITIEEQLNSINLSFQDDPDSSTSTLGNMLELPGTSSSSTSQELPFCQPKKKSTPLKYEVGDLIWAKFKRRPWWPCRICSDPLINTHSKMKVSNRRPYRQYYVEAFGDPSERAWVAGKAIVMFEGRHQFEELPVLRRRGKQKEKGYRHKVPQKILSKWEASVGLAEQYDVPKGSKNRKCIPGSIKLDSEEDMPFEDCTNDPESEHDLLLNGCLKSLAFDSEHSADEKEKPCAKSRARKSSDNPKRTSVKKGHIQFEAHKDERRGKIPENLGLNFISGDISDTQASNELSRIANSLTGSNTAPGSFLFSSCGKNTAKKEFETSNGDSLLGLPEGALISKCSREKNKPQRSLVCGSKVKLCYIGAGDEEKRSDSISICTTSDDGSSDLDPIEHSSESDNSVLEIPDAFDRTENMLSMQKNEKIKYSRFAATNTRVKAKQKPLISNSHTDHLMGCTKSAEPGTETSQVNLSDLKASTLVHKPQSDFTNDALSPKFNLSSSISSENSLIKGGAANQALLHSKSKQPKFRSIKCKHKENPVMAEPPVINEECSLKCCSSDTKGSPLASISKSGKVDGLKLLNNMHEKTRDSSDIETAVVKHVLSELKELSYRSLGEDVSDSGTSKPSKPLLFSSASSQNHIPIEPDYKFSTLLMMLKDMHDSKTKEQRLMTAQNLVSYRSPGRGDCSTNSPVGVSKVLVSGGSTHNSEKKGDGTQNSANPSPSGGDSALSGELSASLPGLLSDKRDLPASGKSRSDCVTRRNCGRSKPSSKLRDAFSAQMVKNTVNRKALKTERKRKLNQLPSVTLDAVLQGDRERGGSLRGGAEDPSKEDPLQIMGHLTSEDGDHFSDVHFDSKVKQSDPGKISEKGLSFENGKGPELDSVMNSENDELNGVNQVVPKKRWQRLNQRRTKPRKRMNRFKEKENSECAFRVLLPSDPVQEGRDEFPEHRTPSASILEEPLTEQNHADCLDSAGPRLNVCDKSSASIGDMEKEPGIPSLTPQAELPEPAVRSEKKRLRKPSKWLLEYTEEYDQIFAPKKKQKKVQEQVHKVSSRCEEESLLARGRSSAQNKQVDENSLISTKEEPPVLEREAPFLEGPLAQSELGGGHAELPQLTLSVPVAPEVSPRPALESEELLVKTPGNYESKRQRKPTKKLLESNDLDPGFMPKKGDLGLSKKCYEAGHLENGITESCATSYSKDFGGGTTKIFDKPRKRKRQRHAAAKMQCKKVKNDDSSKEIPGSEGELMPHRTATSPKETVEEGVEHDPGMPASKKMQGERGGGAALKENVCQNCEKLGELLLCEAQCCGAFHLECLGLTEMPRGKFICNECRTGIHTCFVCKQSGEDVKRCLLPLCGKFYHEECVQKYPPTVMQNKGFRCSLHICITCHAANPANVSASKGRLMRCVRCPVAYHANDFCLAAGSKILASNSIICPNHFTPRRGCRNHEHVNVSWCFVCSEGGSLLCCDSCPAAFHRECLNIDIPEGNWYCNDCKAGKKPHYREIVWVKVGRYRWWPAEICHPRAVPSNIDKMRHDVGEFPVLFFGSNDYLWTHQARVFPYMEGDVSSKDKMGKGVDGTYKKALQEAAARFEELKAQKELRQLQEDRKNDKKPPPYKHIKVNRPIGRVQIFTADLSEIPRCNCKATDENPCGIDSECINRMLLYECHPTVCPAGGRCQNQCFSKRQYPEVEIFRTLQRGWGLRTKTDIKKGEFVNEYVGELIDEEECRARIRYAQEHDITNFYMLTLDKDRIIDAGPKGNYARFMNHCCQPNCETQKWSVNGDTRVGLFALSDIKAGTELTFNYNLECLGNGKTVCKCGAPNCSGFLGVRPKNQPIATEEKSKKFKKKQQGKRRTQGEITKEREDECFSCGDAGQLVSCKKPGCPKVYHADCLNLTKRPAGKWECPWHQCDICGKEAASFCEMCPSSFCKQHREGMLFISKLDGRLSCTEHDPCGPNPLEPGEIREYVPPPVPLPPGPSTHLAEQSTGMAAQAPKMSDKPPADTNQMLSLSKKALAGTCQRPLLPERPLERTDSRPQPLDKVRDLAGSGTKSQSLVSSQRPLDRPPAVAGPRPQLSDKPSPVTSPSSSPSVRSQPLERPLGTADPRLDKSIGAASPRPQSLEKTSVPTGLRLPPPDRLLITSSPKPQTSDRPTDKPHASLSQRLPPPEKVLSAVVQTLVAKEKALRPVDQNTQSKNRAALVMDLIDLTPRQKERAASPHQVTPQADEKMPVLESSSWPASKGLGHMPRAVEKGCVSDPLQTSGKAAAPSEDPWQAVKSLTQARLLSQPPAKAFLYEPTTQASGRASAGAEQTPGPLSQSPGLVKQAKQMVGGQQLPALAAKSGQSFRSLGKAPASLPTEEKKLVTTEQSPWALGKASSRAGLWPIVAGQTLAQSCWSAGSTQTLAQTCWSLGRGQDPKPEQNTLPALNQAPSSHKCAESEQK

Measured: inhibition

RNA 5'-monophosphate methyltransferase (Homo sapiens), sequence (Q7Z5W3 whole entry): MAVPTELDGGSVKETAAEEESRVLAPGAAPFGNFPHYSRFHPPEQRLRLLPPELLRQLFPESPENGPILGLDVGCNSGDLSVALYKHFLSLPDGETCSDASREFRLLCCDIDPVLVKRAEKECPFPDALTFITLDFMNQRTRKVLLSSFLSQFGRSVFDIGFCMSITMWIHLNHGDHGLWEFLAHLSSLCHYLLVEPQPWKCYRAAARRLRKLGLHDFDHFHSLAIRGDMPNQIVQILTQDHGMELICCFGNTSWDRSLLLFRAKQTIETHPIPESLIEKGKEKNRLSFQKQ

Cc1c(C(=O)/C=C/c2ccc(O)c([N+](=O)[O-])c2)c(C#N)c2n1CCC2
active: Bacteria | [12]
< 50%: all other assays above

Reference: ChEMBL document CHEMBL5338825, “Structure-Based Discovery of Inhibitors of the SARS-CoV-2 Nsp14 N7-Methyltransferase” (J Med Chem, 2023)
